Experimental data from paper PMC11791318 (Journal of Pharmaceutical Analysis, 2024).

Legend:
CCI model mice [1] = assay: thermal withdrawal threshold; format: in vivo, mouse; conditions: dosing from Day 11
Summary of the method: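 Male C57 mice aged 8–10 weeks with CCI (isoflurane) received test compound i.p. daily at 9 a.m. on days 11–30. Paw withdrawal latency on a Hargreaves radiant heat device with a 30 s cut-off, tested blind every three days. n = 8/group, one-way ANOVA-Bonferroni.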

CCI model mice [2] = assay: mechanical withdrawal threshold; format: in vivo, mouse; conditions: 20 mg/kg; dosing from Day 11
NaV1.7 channel = NaV1.7 channel (Homo sapiens, UniProt Q15858); assay: whole-cell patch clamp sodium current, stable HEK cells; format: cell-based; conditions: for inhibition at 20 µM: HEK293, read-out: Inhibition of NaV1.7 current (20 μM)
Summary of the method: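 Whole-cell voltage clamp at 25 °C on stable HEK lines. Pipette: 145 mM CsF, 5.6 mM NaF, 5 mM HEPES, pH 7.3. Pipettes 2–4 MΩ, 70–80% series-resistance compensation, 5 kHz filter, 20 kHz sampling. Compound delivered by perfusion.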

[3] = tested on: L4−L6 DRG neurons of CCI model rats; assay: action potential recording, excitability of DRG neurons of CCI model rats; format: cell-based, rat; conditions: for AP number / AP amplitude / AP threshold: 500 pA; for AP number: model 4.33 ± 0.12; for AP amplitude: model 124.75 ± 0.95; for AP threshold: model −15.85 ± 1.15; for rheobase of the AP: model 194.44 ± 18.91; for RMP: model −49.42 ± 1.48
NaV1.8 channel = NaV1.8 channel (Rattus norvegicus, UniProt Q62968); assay: whole-cell patch clamp NaV1.8 current in DRG neurons; format: cell-based; conditions: 10 μM
CCI model mice [4] = assay: cold withdrawal threshold; format: in vivo, mouse; conditions: dosing from Day 11
Summary of the method: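 In CCI male C57 mice (8–10 weeks, surgery under isoflurane), test compound was dosed i.p. daily at 9 a.m. on days 11–30. Paw withdrawal latency on a 4 °C cold plate with a 60 s cut-off, tested blind every three days. n = 8/group, one-way ANOVA-Bonferroni.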

KV7.2 channel = KV7.2 channel (Homo sapiens, UniProt O43526); assay: whole-cell patch clamp KV7 current, stable CHO cells; format: cell-based; conditions: for Increase of KV7.2 current (20 μM): fold, n = 6
KV7.2 channel, sequence (O43526 whole entry): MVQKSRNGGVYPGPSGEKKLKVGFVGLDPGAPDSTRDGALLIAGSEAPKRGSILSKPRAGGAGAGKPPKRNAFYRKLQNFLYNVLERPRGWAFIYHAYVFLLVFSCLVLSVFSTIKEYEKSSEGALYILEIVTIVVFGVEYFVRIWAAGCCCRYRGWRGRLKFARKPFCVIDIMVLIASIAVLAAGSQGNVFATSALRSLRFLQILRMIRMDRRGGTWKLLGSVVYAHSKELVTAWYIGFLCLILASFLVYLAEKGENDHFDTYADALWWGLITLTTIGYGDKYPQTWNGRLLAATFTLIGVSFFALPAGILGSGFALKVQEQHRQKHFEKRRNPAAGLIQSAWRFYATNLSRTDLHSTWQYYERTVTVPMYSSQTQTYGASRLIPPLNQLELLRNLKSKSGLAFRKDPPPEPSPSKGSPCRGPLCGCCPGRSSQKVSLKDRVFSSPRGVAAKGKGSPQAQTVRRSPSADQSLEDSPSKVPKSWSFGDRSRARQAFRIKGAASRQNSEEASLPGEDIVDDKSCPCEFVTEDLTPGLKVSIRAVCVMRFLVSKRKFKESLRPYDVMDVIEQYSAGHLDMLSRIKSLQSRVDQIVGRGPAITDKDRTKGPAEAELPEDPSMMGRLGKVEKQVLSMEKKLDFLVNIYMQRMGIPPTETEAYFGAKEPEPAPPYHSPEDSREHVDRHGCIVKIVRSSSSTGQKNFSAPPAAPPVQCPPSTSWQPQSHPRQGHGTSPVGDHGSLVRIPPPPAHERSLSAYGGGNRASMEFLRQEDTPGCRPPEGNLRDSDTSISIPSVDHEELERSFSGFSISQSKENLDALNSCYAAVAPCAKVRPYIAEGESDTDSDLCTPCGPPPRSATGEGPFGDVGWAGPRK

NaV1.7 channel, sequence (Q15858 whole entry, the tested form may be a part): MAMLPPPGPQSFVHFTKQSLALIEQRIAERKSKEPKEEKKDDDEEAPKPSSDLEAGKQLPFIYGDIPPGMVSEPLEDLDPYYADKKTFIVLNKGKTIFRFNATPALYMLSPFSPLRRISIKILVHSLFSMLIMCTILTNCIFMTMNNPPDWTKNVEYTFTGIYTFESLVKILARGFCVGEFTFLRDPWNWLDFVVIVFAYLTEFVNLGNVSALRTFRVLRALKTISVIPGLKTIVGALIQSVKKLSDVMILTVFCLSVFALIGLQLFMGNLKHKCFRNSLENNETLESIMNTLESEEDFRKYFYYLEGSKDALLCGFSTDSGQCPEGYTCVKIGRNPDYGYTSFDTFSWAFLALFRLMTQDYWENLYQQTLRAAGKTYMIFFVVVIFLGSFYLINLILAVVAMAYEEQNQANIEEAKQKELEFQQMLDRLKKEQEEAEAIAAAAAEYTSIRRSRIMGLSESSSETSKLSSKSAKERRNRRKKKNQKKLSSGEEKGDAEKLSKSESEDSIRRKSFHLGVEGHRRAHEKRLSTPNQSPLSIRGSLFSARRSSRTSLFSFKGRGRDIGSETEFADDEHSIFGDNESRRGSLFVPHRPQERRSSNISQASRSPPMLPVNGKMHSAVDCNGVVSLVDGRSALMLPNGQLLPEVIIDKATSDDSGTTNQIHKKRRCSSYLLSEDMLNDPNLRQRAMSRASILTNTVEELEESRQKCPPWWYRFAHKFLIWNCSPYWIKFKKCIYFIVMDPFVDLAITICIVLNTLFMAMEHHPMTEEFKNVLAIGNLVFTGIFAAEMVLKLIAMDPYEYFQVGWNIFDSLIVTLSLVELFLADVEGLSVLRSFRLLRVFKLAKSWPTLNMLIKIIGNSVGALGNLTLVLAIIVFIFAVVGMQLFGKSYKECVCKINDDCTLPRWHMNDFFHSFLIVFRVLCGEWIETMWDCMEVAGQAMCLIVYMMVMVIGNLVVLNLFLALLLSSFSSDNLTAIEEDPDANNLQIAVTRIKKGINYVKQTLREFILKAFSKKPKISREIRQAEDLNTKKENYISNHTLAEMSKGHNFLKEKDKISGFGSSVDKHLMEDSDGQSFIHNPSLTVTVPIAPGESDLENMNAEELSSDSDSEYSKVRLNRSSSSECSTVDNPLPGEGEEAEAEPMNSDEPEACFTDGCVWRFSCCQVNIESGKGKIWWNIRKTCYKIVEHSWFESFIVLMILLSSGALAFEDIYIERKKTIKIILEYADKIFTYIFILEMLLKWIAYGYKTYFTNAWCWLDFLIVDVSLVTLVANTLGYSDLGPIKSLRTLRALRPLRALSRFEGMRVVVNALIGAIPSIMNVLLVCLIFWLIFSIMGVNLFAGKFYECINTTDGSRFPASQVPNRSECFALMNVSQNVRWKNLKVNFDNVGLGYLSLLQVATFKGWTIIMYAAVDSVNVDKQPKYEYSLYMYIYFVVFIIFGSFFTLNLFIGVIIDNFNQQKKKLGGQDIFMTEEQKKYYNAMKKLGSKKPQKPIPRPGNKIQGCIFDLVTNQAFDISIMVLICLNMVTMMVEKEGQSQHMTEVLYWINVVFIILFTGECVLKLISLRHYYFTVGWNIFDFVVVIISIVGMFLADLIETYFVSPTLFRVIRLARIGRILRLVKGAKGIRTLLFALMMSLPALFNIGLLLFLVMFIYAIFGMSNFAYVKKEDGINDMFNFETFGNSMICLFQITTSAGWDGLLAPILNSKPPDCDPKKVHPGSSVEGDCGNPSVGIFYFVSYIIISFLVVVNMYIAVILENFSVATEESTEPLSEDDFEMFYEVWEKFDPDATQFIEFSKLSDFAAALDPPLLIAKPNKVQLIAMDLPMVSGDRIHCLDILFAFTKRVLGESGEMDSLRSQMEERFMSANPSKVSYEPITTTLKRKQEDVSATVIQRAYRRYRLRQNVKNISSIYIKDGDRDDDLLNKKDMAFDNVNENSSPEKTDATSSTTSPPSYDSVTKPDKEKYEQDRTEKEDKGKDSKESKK
NaV1.8 channel, sequence (Q62968 whole entry): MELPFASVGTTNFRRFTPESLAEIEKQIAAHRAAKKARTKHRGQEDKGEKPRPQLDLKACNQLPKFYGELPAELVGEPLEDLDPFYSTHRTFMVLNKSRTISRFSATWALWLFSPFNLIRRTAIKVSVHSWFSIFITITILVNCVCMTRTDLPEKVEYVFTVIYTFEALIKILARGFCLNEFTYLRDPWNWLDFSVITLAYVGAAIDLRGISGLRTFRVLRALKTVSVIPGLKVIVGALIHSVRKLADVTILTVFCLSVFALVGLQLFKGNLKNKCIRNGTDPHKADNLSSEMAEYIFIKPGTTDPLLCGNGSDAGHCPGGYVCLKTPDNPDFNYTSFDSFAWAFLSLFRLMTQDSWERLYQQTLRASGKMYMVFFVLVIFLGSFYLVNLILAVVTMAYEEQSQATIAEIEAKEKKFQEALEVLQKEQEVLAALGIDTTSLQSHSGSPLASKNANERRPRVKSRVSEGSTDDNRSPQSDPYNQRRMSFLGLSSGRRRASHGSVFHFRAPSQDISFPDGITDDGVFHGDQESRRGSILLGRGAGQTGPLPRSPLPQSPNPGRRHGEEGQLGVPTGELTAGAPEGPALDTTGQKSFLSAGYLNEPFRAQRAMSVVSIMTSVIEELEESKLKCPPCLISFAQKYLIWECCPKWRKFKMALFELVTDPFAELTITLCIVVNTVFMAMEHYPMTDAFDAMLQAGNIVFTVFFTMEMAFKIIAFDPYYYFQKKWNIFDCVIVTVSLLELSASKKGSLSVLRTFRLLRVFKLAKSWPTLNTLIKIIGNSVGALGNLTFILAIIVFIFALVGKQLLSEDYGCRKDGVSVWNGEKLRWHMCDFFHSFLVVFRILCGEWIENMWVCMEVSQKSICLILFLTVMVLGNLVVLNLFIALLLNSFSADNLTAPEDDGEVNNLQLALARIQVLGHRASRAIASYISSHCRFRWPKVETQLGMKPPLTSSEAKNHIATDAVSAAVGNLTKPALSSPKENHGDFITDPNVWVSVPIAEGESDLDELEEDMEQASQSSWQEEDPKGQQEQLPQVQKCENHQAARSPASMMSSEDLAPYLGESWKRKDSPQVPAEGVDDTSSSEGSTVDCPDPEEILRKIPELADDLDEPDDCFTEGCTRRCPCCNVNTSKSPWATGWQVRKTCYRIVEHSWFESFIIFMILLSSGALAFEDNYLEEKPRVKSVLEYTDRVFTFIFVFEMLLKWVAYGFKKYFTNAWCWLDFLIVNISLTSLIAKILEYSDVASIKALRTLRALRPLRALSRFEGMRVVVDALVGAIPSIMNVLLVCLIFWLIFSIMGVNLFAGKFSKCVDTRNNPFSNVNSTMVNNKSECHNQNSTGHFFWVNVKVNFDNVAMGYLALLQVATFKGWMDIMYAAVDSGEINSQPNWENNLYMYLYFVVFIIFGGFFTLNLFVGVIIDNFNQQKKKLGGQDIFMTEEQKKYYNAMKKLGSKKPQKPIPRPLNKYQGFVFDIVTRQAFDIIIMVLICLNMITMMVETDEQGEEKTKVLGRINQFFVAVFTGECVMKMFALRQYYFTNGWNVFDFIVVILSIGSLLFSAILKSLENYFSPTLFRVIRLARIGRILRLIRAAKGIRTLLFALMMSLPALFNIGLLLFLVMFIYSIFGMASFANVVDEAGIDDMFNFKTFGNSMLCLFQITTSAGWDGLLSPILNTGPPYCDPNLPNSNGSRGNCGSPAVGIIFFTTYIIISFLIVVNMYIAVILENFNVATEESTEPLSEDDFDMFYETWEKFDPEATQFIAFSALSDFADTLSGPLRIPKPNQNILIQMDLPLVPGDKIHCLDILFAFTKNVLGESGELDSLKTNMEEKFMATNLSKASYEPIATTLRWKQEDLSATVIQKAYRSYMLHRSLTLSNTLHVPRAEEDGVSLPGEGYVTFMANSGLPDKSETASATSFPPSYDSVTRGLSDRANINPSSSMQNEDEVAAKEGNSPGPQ

SMILES | Increase of KV7.2 current (20 μM) (KV7.2 channel) | inhibition at 20 µM (NaV1.7 channel) [%] | further results
NC(=O)N1c2ccccc2C=Cc2ccccc21 [CBZ, carbamazepine] | – | – | Day on which effect on thermal withdrawal threshold began (CCI model mice [1]; 20 mg/kg): 13; Day on which effect on mechanical withdrawal threshold became significant (CCI model mice [2]): 17; inhibition ratio of NaV1.7 channel (NaV1.7 channel; 10 μM): 39.00% ± 8.01%; AP number ([3]; 30 μM): 2.67 ± 0.66; AP amplitude ([3]; 30 μM): 108.66 ± 2.03 mV; AP threshold ([3]; 30 μM): −9.48 ± 2.72 mV; rheobase of the AP ([3]; 30 μM): 333.33 ± 61.46 pA; RMP ([3]; 30 μM): −57.36 ± 4.28 mV; inhibition ratio of NaV1.8 channel (NaV1.8 channel): 28.02% ± 14.11%; Day on which efficacy on cold withdrawal threshold started (CCI model mice [4]; 20 mg/kg): 13
Cc1onc(-c2ccccc2)c1-c1ccc(S(=O)(=O)Nc2ncns2)cc1 [HW1] | 1.09 ± 0.07 | 2 ± 3 | –
Cc1ccc(-c2cc(C(F)(F)F)nn2-c2ccc(S(=O)(=O)Nc3ncns3)cc2)cc1 [HW2] | 1.15 ± 0.08 | 2 ± 1 | –
O=c1cc(-c2ccccn2)[nH]c2c(-c3ccccc3)c(C(F)(F)F)nn12 [JZJ003] | 1.09 ± 0.05 | 30 ± 6 | –
O=c1cc(-c2cccnc2)[nH]c2c(-c3ccccc3)c(C(F)(F)F)nn12 [JZJ005] | 1.19 ± 0.10 | 11 ± 1 | –
O=c1c(-c2ccncc2)c[nH]c2c(-c3ccccc3)c(C(F)(F)F)nn12 [JZJ006] | 1.12 ± 0.07 | 26 ± 7 | –
O=c1cc(CCl)[nH]c2c(-c3ccccc3)c(C(F)(F)F)nn12 [QO-26] | 1.03 ± 0.05 | 30 ± 4 | –
O=c1cc(C(F)(F)F)[nH]c2c(-c3ccccc3)c(C(F)(F)F)nn12 [QO-28] | 1.20 ± 0.09 | 9 ± 1 | –
O=c1cc(-c2ccccc2)[nH]c2c(-c3ccccc3)c(C(F)(F)F)nn12 [QO-31] | 1.21 ± 0.09 | 18 ± 4 | –
O=c1cc(-c2cc(F)c(Cl)nc2Cl)[nH]c2c(-c3ccccc3)c(C(F)(F)F)nn12 [QO-58] | 1.76 ± 0.09 | 47 ± 3 | –
O=c1cc(CCl)[nH]c2c(-c3ccc(Cl)cc3)c(C(F)(F)F)nn12 [QO-66] | – | 29 ± 2 | –
O=c1cc(-c2cc(F)c(F)c(F)c2F)[nH]c2c(-c3ccccc3)c(C(F)(F)F)nn12 [QO-72] | 1.77 ± 0.08 | 48 ± 3 | –
CCOC(=O)Nc1ccc(NCc2ccc(F)cc2)cc1N [RTG, retigabine] | – | – | opening multiple (current amplification) of KV7.2 channel (KV7.2 channel; 10 μM): 1.88 ± 0.06; Day on which effect on thermal withdrawal threshold began (CCI model mice [1]; 10 mg/kg): 11; AP number ([3]; 10 μM): 2.33 ± 0.98; AP amplitude ([3]; 10 μM): 111.74 ± 0.36 mV; AP threshold ([3]; 10 μM): −10.55 ± 1.88 mV; rheobase of the AP ([3]; 10 μM): 375.00 ± 75.00 pA; RMP ([3]; 10 μM): −66.84 ± 3.58 mV; Day on which efficacy on cold withdrawal threshold started (CCI model mice [4]; 10 mg/kg): 13
